Source: PubChem
M1 ag: M1 muscarinic receptor agonists, primary screen, CHO-M1 cells, Fluo-4 calcium, agonist mode | Muscarinic acetylcholine receptor M1 | Fluo-4 calcium fluorescence; active compounds read high | B-score at 10 µM | 3% of 64,000 active | AID 626, 2007;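 active = fluorescence rise, raw or as B-score row- and column-corrected plate score, outside the 99.7% band of its plate's samples, either direction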
BAP1 block: inhibitors of BAP1 deubiquitinase, primary screen, biochemical, Ub-AMC fluorescence, kinetic; Ubiquitin carboxyl-terminal hydrolase BAP1 (Homo sapiens), Q92560; recombinant BAP1, Ub-AMC hydrolysis fluorescence kinetic; active compounds read low; calls only at 20 µM; 0.48% of 72,000 active; AID 436, 2006;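 active = activity remaining at or below 50% of control, provided the compound also passes the data quality filters; inactive = the rest, including low values that fail the filters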;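 note: 100% = DMSO wells rate and 0% = substrate alone blank rate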
Ecoli tolC: growth inhibitors of E. coli tolC mutant, primary screen, strain BW25113 ΔtolC::kan, 384-well; growth inhibition, % at 10 µM (by protocol); 2.2% of 65,000 active; OD615;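 active = growth inhibition at or above a cutoff equal to the mean over every tested compound plus 3 SD, cut at about 60% in these data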;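 note: growth measured after 20 h incubation at 37 °C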
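Test system: E. coli BW25113 ΔtolC::kan bacteria; incubation: 37 °C, 20 h exposure; medium: LB broth supplemented with 50 µg/mL kanamycin; read-out basis: percent growth inhibition; signal: A615 absorbance measurement; compound: 10 µM final, single dose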
Ecoli WT expand: growth inhibitors of wild-type E. coli, primary screen, strain BW25113, expanded library, OD600; OD600 absorbance; growth inhibition, % at 100 µM; 0.15% of 98,000 active;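 active = growth inhibition above about 50% at one test dose, limit read from the data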;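 note: growth measured after 20 h incubation at 37 °C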
M1 antag: antagonists of rat M1 muscarinic receptor; Muscarinic acetylcholine receptor M1 (Rattus norvegicus), P08482; CHO-M1 cells, Fluo-4 calcium, ACh EC80 antagonist mode; active compounds read low; B-score at 10 µM; 3.4% of 64,000 active; AID 628, 2007;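 active = calcium fluorescence response, raw or row-and-column corrected B-score, differing from the plate sample mean either way at a set confidence level, mostly lower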
Target sequence (P08482 whole entry, looked up): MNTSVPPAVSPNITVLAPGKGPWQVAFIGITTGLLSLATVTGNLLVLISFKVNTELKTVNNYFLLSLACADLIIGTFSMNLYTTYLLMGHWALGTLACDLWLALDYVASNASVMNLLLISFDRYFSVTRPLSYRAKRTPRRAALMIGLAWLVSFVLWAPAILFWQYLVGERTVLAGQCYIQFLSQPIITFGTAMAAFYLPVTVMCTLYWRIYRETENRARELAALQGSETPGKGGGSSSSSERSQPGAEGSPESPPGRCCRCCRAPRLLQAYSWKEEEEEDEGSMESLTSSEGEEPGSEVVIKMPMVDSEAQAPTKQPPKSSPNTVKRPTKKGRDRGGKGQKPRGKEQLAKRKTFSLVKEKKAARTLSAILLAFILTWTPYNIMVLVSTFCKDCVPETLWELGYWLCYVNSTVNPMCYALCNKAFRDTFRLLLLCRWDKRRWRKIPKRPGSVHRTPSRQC
Hsp90 block: tumor Hsp90 inhibitors, primary screen, cell lysate, fluorescence polarization, NCI-N417 lysate | Cy3B-geldanamycin FP displacement | inhibition, % at 30 µM | 0.35% of 64,000 active | AID 429, 2006;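 active = inhibition above 50%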;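 note: 0% = tracer plus lysate wells and 100% = tracer alone without lysate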
M1 ag confirm: rat M1 muscarinic receptor agonists, confirmation, CHO-M1 cells, Fluo-4 calcium, duplicate retest; Fluo-4 calcium fluorescence, agonist mode; actives lie on both sides; fluorescence change (max-min) at 10 µM; 19% of 1,700 active; shares compounds with M1 ag; AID 1488, 2009;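 active = fluorescence change differs from the solvent-only DMSO control mean at a set confidence level in both duplicate runs; inconclusive = differs from solvent-only control mean in just one of two runs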;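 note: an EC20 dose of acetylcholine follows compound addition during the same imaging run; raw fluorescence intensity difference in instrument units with no normalization to controls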
M4 agonist ctr: agonist activity at rat M4 receptor, confirmation, counter-screen for M1 allosteric modulator project, cell-based, agonist mode; shares compounds with M1 ag; CHO M4/Gqi5 cells, Fluo-4 calcium fluorescence; actives lie on both sides; fluorescence change (max-min) at 10 µM; 9% of 1,700 active; AID 1741, 2009;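 active = fluorescence change differing from the plate's solvent-only control wells at 99.7% confidence in both duplicates, whether higher or lower; inconclusive = differs from solvent controls in only one of two duplicates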
* = called active by the depositor; i = inactive; ? = inconclusive; . = no result shown. Hits are enriched below; roughly 5.1% of the tested compounds scored in any of these assays.

SMILES | M1 ag | BAP1 block | Ecoli tolC | Ecoli WT expand | M1 antag | Hsp90 block | M1 ag confirm | M4 agonist ctr
CCOC(=O)N1CCN(C(=O)C2CCN(C(=O)c3cc4sccc4n3CC)CC2)CC1 | 3.84* | i | -15.2 | 6.0 | -0.366 | -0.9 | -2.72 | -10.3
CCN1CCN(c2ncc(C(=O)Nc3cc(Cl)c(OC)cc3OC)c3ccccc23)CC1 | . | i | 13.8 | . | . | -3.1 | . | .
O=C(c1cc2nc(-c3ccccc3)cc(-c3ccccc3)n2n1)N1CCN(C(=O)c2ccco2)CC1 | 3.45* | i | 55.1 | -16.0 | -0.816 | -6.3 | -19.5 | -20.9
Cc1cccc(C(CC(=O)N2CCCC2)c2ccccc2)c1O (stereo not given) | 4.14* | i | -1.4 | -1.0 | 0.0381 | 2.1 | 4.05 | -2.5
O=C1c2ccc(-c3nc4ccccc4c(=O)o3)cc2C(=O)N1CC1CCCO1 (stereo not given) | . | i | . | . | . | . | . | .
O=C(O)c1cccc(Cn2cc(Br)cn2)c1 | -0.725 | i | -14.5 | 1.0 | -0.864 | -1.1 | . | .
CCOc1ccc2oc(-c3ccccc3)c(C(=O)N3CCN(CCO)CC3)c2c1 | 4.17* | . | 8.0 | -3.0 | -0.622 | -2.0 | -9.46 | ?
O=C(Oc1ccc(N(C(=O)c2ccncc2)S(=O)(=O)c2ccc(Br)cc2)c2ccccc12)c1ccncc1 | . | i | . | . | . | . | . | .
CCNC(=O)N1c2ccccc2C(C)(c2ccccc2)CC1(C)C (stereo not given) | . | i | . | . | . | . | . | .
O=C(CCCCCn1c(=S)[nH]c2cc3c(cc2c1=O)OCO3)N1CCN(C2CCCCC2)CC1 | 2.08* | i | 0.5 | -8.0 | -5.08* | -2.9 | -23.4 | ?
CCN1C(=O)C(Cc2nc3ccccc3c(=O)n2-c2ccccc2)c2ccccc21 (stereo not given) | . | . | . | 3.0 | . | . | . | .
CCOC(=O)C1CCCN(C(=O)Cn2sc3nc(C)cc(C)c3c2=O)C1 (stereo not given) | 5.9* | i | -23.1 | 3.0 | 0.708 | -0.7 | 25.4 | -34.7
COc1ccc(C(=O)Nc2nnc(N=Cc3ccc(Br)s3)s2)cc1 | . | i | . | . | . | . | . | .
C=CCOC(=O)c1[nH]c2c(c1C)C(=O)CC(c1cc(OC)c(OC)c(OC)c1)C2 (stereo not given) | 3.3* | i | 4.5 | -7.0 | 0.159 | -0.8 | -11.6 | -33.2
c1ccc2[nH]c(-c3ccnc4ccccc34)nc2c1 | 2.4* | i | 5.3 | 0.0 | -0.987 | -2.5 | -11.2 | -34.1
Cc1ccc2nc3c(cc(C(=O)NCc4cccnc4)c(=N)n3C(C)C)c(=O)n2c1 | 0.711 | . | -14.1 | . | -0.0136 | -6.2 | . | .
CC(C)CN1C(=O)c2ccc(C(=O)Nc3ccncc3)cc2C1=O | 5.18* | i | 9.5 | 5.0 | -1.15 | -3.0 | -17.3 | -61.2
CN1CCN(c2nc(-c3cccs3)cc(C(F)(F)F)n2)CC1 | 3.1* | . | 5.7 | 9.0 | -18* | . | ? | ?
CCOC(=O)CSC1=C(C#N)C(c2ccccc2F)C(C(C)=O)=C(C)N1 (stereo not given) | 0.19 | i | 36.2 | 4.0 | -0.968 | -2.6 | . | .
COc1ccc(C2=NO[C@@H]3C(=O)N(C4CCCCC4)C(=O)[C@H]23)cc1OC | 18.4* | i | -8.9 | -2.0 | 0.041 | -0.8 | -10.1 | -28.4
Cc1cccc(-c2nc(CSCC(=O)N3CCN(Cc4ccc5c(c4)OCO5)CC3)c(C)o2)c1 | 5.71* | i | 60.2 | -10.0 | -4* | 3.6 | -0.643 | ?
CCOC(=O)c1c(NC(=O)c2ccc(Cl)c([N+](=O)[O-])c2)sc(C(=O)Nc2ccccc2F)c1C | . | i | . | . | . | . | . | .
Cc1ccc(-c2nc(CSCC(=O)N3CCN(c4ccccn4)CC3)c(C)o2)cc1 | 5.6* | i | 12.1 | -3.0 | -2.28* | -1.1 | ? | -51.8
Cc1sc2nc3ccc(N4CCCC4)nn3c(=O)c2c1C | 6.63* | i | 13.0 | . | -0.564 | -3.7 | -8.32 | -46.4
O=C(Oc1ccc(Cl)cc1)c1ccc([N+](=O)[O-])cc1 | . | i | . | . | . | . | . | .
SMILES | M1 ag | BAP1 block | Ecoli tolC | Ecoli WT expand | M1 antag | Hsp90 block | M1 ag confirm | M4 agonist ctr
COc1cccc(C(=O)OCc2ccccc2C#N)c1O | -2.17* | i | -0.3 | -1.0 | 0.402 | -2.8 | -27.2* | -79.3*
CCS(=O)(=O)NCC(c1cccnc1)N1CCN(c2ccc(F)cc2)CC1 (stereo not given) | 5.1* | i | -11.9 | 9.0 | -0.552 | -1.1 | -10.8 | -27.9
COCCn1nnnc1C(c1cccc(OC)c1OC)N1CCN(C2CCCCC2)CC1 (stereo not given) | 17.8* | i | -9.6 | 4.0 | 0.419 | -2.1 | ? | -50.7
Clc1ccc(Cn2ncc3c(N4CCOCC4)ncnc32)cc1 | 4.57* | i | 15.0 | -19.0 | -0.00635 | -2.2 | ? | 9.34
CC(C)COc1ccc(-c2nnc(-c3ccncc3)o2)cc1 | -1.41 | i | 18.7 | -3.0 | -0.0163 | 1.6 | . | .
CCc1ccc(-c2nc(CSCC(=O)N3CCN(c4ccccn4)CC3)c(C)o2)cc1 | 4.62* | i | 34.5 | -2.0 | -1.39 | -0.3 | -6.26 | ?
N#C/C(=C/c1ccc(N2CCCCCC2)o1)c1ccc(F)cc1 | 31.3* | . | 34.6 | -15.0 | 0.871 | -0.8 | -2.84 | ?
CCCCCC(=O)Nc1cccc(-c2nc3ncccc3o2)c1 | 3.98* | i | 8.1 | 13.0 | -1.21 | -4.0 | -2.99 | -8.69
CCNc1c2c3c(cccc3n(C)c1=O)C(=O)c1ccccc1-2 | 357* | i | 6.5 | -1.0 | -17.3* | 19.6 | 3230* | 2794*
Cc1nnc(N(Cc2ccco2)C(=O)c2cccc(C#N)c2)s1 | -0.0236 | i | -2.9 | 0.0 | -0.0278 | -1.1 | . | .
O=C(NCCNC(=O)c1cccs1)c1ccco1 | -0.398 | i | -18.3 | 3.0 | 0.232 | -3.5 | . | .
CCOC(=O)C1CCCN(C(=O)Cc2ccc(OC)c(OC)c2)C1 (stereo not given) | -0.0105 | i | -18.2 | -3.0 | 0.166 | -5.6 | . | .
COc1ccc(S(=O)(=O)N2CCN(C(=O)c3ccncc3)CC2)cc1 | . | i | . | . | . | . | . | .
CCOC(=O)c1cc(C#N)c(Oc2ccccc2OC)nc1-c1ccccc1 | . | . | . | -20.0 | . | . | . | .
